Calls of active or inactive are those of the source. The calls are words filed in the database; no cut-off is given here. Non-standard residues stand in square brackets, D forms with d. Residues, ends and D or L forms follow the SMILES beside them.
Tests used:
[1] = tested on: Staphylococcus aureus; assay: Antibacterial activity against Staphylococcus aureus Smith infected in ICR mouse assessed as survival rate at 100 ug, ip pretreated for 7 hrs before infection using 3 X 10^7 CFU inoculum measured on day 5; type: functional
[2] = tested on: Staphylococcus aureus; assay: Antibacterial activity against Staphylococcus aureus Smith infected in ICR mouse assessed as survival rate at 100 ug, ip pretreated for 7 hrs before infection using 3 X 10^6 CFU inoculum measured on day 5; type: functional
[3] = tested on: Escherichia coli; assay: Antibacterial activity against Escherichia coli EC14 infected in ICR mouse assessed as survival rate at 100 ug, ip pretreated for 7 hrs before infection using 2.5 X 10^4 CFU inoculum measured on day 5; type: functional
[4] = tested on: Escherichia coli; assay: Antibacterial activity against Escherichia coli EC14 infected in ICR mouse assessed as survival rate at 100 ug, ip pretreated for 7 hrs before infection using 2.5 X 10^3 CFU inoculum measured on day 5; type: functional
[5] = tested on: Staphylococcus aureus; assay: Antibacterial activity against Staphylococcus aureus Smith infected in ICR mouse assessed as survival rate at 100 ug, ip pretreated for 7 hrs before infection using 2 X 10^6 CFU inoculum measured on day 5 after bacterial infection; type: functional
Outline: (§1)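 Five-week-old female ICR mice got peptide intraperitoneally in 500 μl Dulbecco's PBS with 2% DMSO; vehicle controls got PBS/2% DMSO. The minimum lethal bacterial dose was given intraperitoneally at set intervals: S. aureus Smith 2 × 10⁶, E. faecalis SR1004 1.7 × 10⁸, E. coli EC14 2.3 × 10⁴ CFU/mouse. Survival was scored on day 5 (4 or 8 mice/group; Fisher's exact test).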

[6] = tested on: Enterococcus faecalis; assay: Antibacterial activity against Enterococcus faecalis SR1004 infected in ICR mouse assessed as survival rate at 100 ug, ip pretreated for 7 hrs before infection using 1.7 X 10^8 inoculum measured on day 5 after bacterial infection; type: functional; outline: as §1
[7] = tested on: Escherichia coli; assay: Antibacterial activity against Escherichia coli EC14 infected in ICR mouse assessed as survival rate at 100 ug, ip pretreated for 7 hrs before infection using 2.3 X 10^4 CFU inoculum measured on day 5 after bacterial infection; type: functional; outline: as §1
[8] = tested on: Staphylococcus aureus; assay: Antibacterial activity against Staphylococcus aureus Smith by broth microdilution method; type: functional
Outline: (§2)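 MIC was determined by broth microdilution following NCCLS recommendations.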

[9] = tested on: Enterococcus faecalis; assay: Antibacterial activity against Enterococcus faecalis SR1004 by broth microdilution method; type: functional; outline: as §2
[10] = tested on: Escherichia coli; assay: Antibacterial activity against Escherichia coli EC14 by broth microdilution method; type: functional; outline: as §2
[11] = tested on: Staphylococcus aureus; assay: Antibacterial activity against Staphylococcus aureus Smith infected in ICR mouse assessed as survival rate at 50 ug, ip treated 0.5 hrs after infection using 2 X 10^6 CFU inoculum measured on day 5 after bacterial infection; type: functional; outline: as §1
[12] = tested on: Staphylococcus aureus; assay: Antibacterial activity against Staphylococcus aureus Smith infected in ICR mouse assessed as survival rate at 50 ug, ip treated at the time of infection using 2 X 10^6 CFU inoculum measured on day 5 after bacterial infection; type: functional; outline: as §1
[13] = tested on: Staphylococcus aureus; assay: Antibacterial activity against Staphylococcus aureus Smith infected in ICR mouse assessed as survival rate at 50 ug, ip pretreated for 1 hr before infection using 2 X 10^6 CFU inoculum measured on day 5 after bacterial infection; type: functional; outline: as §1
[14] = tested on: Staphylococcus aureus; assay: Antibacterial activity against Staphylococcus aureus Smith infected in ICR mouse assessed as survival rate at 50 ug, ip pretreated for 3 hrs before infection using 2 X 10^6 CFU inoculum measured on day 5 after bacterial infection; type: functional; outline: as §1
[15] = tested on: Staphylococcus aureus; assay: Antibacterial activity against Staphylococcus aureus Smith infected in ICR mouse assessed as survival rate at 50 ug, ip pretreated for 7 hrs before infection using 2 X 10^6 CFU inoculum measured on day 5 after bacterial infection; type: functional; outline: as §1
[16] = tested on: Staphylococcus aureus; assay: Antibacterial activity against Staphylococcus aureus Smith infected in ICR mouse assessed as survival rate at 50 ug, ip pretreated for 24 hrs before infection using 2 X 10^6 CFU inoculum measured on day 5 after bacterial infection; type: functional; outline: as §1
[17] = tested on: Staphylococcus aureus; assay: Antibacterial activity against Staphylococcus aureus Smith infected in ICR mouse assessed as survival rate at 3.13 ug, ip pretreated for 7 hrs before infection using 2 X 10^6 CFU inoculum measured on day 5 after bacterial infection; type: functional; outline: as §1
[18] = tested on: Staphylococcus aureus; assay: Antibacterial activity against Staphylococcus aureus Smith infected in ICR mouse assessed as survival rate at 12.5 ug, ip pretreated for 7 hrs before infection using 2 X 10^6 CFU inoculum measured on day 5 after bacterial infection; type: functional; outline: as §1
[19] = tested on: Staphylococcus aureus; assay: Antibacterial activity against Staphylococcus aureus Smith infected in ICR mouse assessed as survival rate at 25 ug, ip pretreated for 7 hrs before infection using 2 X 10^6 CFU inoculum measured on day 5 after bacterial infection; type: functional; outline: as §1
[20] = tested on: Mus musculus; assay: Induction of ROS generation in intraperitoneally dosed ICR mouse abdominal cavity neutrophils after 7 hrs by lucigenin-dependent chemiluminescence method; type: functional, organism-based
Outline: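 Peptide was injected intraperitoneally. After 7 h, peritoneal cells were collected by lavage with 5 ml cold saline, washed, and suspended at 2 × 10⁵ cells/ml in HEPES-buffered Hank's solution, pH 7.4. After 5 min at 37°C, lucigenin was added to 0.1 mM final. Chemiluminescence was read at 37°C in relative light units. The experiment was repeated and representative data shown.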

[21] = tested on: Mus musculus; assay: Induction of neutrophil recruitment in intraperitoneally dosed ICR mouse abdominal cavity assessed as accumulation of neutrophils after 7 hrs using hematoxylin and eosin staining by microscopy; type: functional, organism-based
Outline: (§3)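 Peptide was injected intraperitoneally. After 7 h, the peritoneal cavity was lavaged with 5 ml cold sterile saline. Cells were washed, resuspended at 1 × 10⁶/ml in heat-inactivated FCS, cytocentrifuged, and stained with Diff-Quick. Total cells and neutrophils were counted by microscopy, and neutrophil percentage was averaged over five fields ± SD. Comparison used an unpaired t test after arcsine transformation.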

[22] = tested on: Mus musculus; assay: Induction of neutrophil recruitment in intraperitoneally dosed ICR mouse abdominal cavity assessed as neutrophil level after 7 hrs using hematoxylin and eosin staining by microscopy; type: functional; outline: as §3
[23] = tested on: Staphylococcus aureus; assay: Antibacterial activity against Staphylococcus aureus Cowan I infected in intraperitoneally dosed ICR mouse assessed as bacterial kill in abdomen pretreated for 7 hrs before infection using 4 X 10^5 CFU inoculum; type: functional
Outline: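 Peptide solution (500 μl) was injected ip. After 7 h, S. aureus Cowan I (4 × 10⁵ CFU/mouse) was introduced into the abdominal cavity for 15 min. The peritoneum was lavaged with 5 ml cold sterile saline, serially diluted in PBS and plated on LB agar for 18 h. Colonies were counted against saline-control mice (unpaired Student's t test).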

[24] = tested on: Peritoneal macrophage cell; assay: Induction of Mig/CXCL9 mRNA expression in TGC-elicited ICR mouse peritoneal macrophage at 25 ug/ml after 2.5 to 5 hrs by RT-PCR; type: functional, cell-based
Outline: (§4)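 Mouse peritoneal macrophages were elicited with 3 ml of 3% thioglycolate medium given intraperitoneally and collected 4 days later by lavage with cold PBS. Cells were seeded at 1 × 10⁶/ml in RPMI-1640 with 10% heat-inactivated FCS and allowed to adhere for 2 h at 37°C; nonadherent cells were then rinsed off. Cells were exposed to peptide at 25 μg/ml for 2.5, 5 or 7.5 h, with LPS at 100 ng/ml for 24 h as positive control. RT-PCR used 400 ng total RNA and 25–35 cycles, with ethidium bromide agarose gels and G3PDH primers; n = 3.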

[25] = tested on: Peritoneal macrophage cell; assay: Induction of Mig/CXCL9 mRNA expression in TGC-elicited ICR mouse peritoneal macrophage at 25 ug/ml after 7.5 hrs by RT-PCR; type: functional, cell-based; outline: as §4
[26] = species on record: Mus musculus; assay: Induction of Mig/CXCL9 mRNA expression in TGC-elicited ICR mouse peritoneal macrophage at 25 ug/ml after 5 hrs by RT-PCR; type: functional; outline: as §4

CC(C)C[C@@H](NC(=O)[C@H](N)CCCCN)C(=O)N[C@H](CCCCN)C(=O)N[C@H](CC(C)C)C(=O)N[C@H](CC(C)C)C(=O)N[C@H](CC(C)C)C(=O)N[C@H](CC(C)C)C(=O)N[C@H](CC(C)C)C(=O)N[C@H](CCCCN)C(=O)N[C@H](CC(C)C)C(=O)N[C@H](CCCCN)C(N)=O (H-[dK][dL][dK][dL][dL][dL][dL][dL][dK][dL][dK]-NH2)
Activity [1]: 25% | Activity [2]: 50% | Activity [3]: 100% | Activity [4]: 100% | Survival [5]: 100% | Survival [6]: 100% | Survival [7]: 75% | MIC [8]: > 625 µg/mL | MIC [9]: > 625 µg/mL | MIC [10]: > 625 µg/mL | Survival [11]: 0% | Survival [12]: 0% | Survival [13]: 25% | Survival [14]: 62.5% | Survival [15]: 87.5% | Survival [16]: 0% | Survival [17]: 0% | Survival [18]: 0% | Survival [19]: 75%

H-KLKLLLKLK-NH2
Survival [5]: 0% | Activity [20]: inactive

H-KLKLLLLLKLK-NH2
Survival [5]: 75% | Survival [6]: 75% | Survival [7]: 25% | MIC [8]: > 625 µg/mL | MIC [9]: > 625 µg/mL | MIC [10]: > 625 µg/mL | Activity [21]: Active | Activity [22]: 40% | Activity [23]: 75% | Activity [24]: Active | Activity [25]: inactive | Activity [26]: Active | Activity [20]: Active
